In general, inhibition in vivo refers to the change of the read-out against control, counted positive when it falls.

The source of these data is ChEMBL document CHEMBL1137722, “Synthesis and pharmacological evaluation of a novel series of 5-(substituted)aryl-3-(3-coumarinyl)-1-phenyl-2-pyrazolines as novel anti-inflammatory and analgesic agents” (Eur J Med Chem, 2009).

The first data set has as its system Mus musculus. Description: Acute toxicity in albino mouse assessed as mortality up to 2000 mg/kg, po after 24 hrs. The class given is organism-based. Further details: dose 2000 mg/kg, route oral. As to conditions: in vivo. The method in brief: (§1)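 Albino mice of either sex (20–25 g), 12 groups of six, fasted 24 h with water available. Given oral doses rising through 10, 20, 100, 200, 1000 and 2000 mg/kg. Watched continuously for 3 h for behavioural, neurological and autonomic signs, then every 30 min for the next 3 h, then up to 24 h or until death. Guideline: OECD.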
On to `O=c1oc2ccccc2cc1C1=NN(c2ccccc2)[C@@H](c2cccc([N+](=O)[O-])c2)C1`, for which the Activity entry was “Non-toxic”.

For `CN(C)c1ccc([C@H]2CC(c3cc4ccccc4oc3=O)=NN2c2ccccc2)cc1`, the Activity result is given as “Non-toxic”.

For the molecule `O=c1oc2ccccc2cc1C1=NN(c2ccccc2)[C@@H](/C=C/c2ccccc2)C1`, the Activity result is listed as “Non-toxic”.

In the case of `Cc1ccc([C@H]2CC(c3cc4ccccc4oc3=O)=NN2c2ccccc2)cc1`, the Activity entry is on record as “Non-toxic”.

Regarding `COc1ccc([C@H]2CC(c3cc4ccccc4oc3=O)=NN2c2ccccc2)cc1`, the Activity result is listed as “Non-toxic”.

As for `O=c1oc2ccccc2cc1C1=NN(c2ccccc2)[C@@H](c2ccccc2[N+](=O)[O-])C1`, the Activity entry is “Non-toxic”.

Another data set has as its system Rattus norvegicus. Description: Antiinflammatory activity in albino rat acute inflammatory model assessed as inhibition of carrageenan-induced paw edema at 200 mg/kg, po dosed 1 hr before carrageenan challenge measured after 2 hrs relative to control.
Conditions: not given
The class given is functional. The method in brief:
(§2)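 Male albino rats (170–220 g), fasted at least 12 h with water available, groups of six. Oral dosing with 0.5% sodium CMC vehicle control. One hour later, 0.05 ml of 1% carrageenan was injected subplantar into the left hind paw. Paw volume was measured by digital plethysmometer at 0, 2 and 4 h. % inhibition = [1 − treated/control edema volume] × 100, n=6.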
In general terms: In the carrageenan paw model, swelling and tenderness develop within hours.
`O=c1oc2ccccc2cc1C1=NN(c2ccccc2)[C@@H](c2cccc([N+](=O)[O-])c2)C1`: the inhibition in vivo at 200 mg/kg amounted to 26.1%.

With `CN(C)c1ccc([C@H]2CC(c3cc4ccccc4oc3=O)=NN2c2ccccc2)cc1`, the inhibition in vivo at 200 mg/kg was found to be 28.4%.

Regarding `O=c1oc2ccccc2cc1C1=NN(c2ccccc2)[C@@H](/C=C/c2ccccc2)C1`, the inhibition in vivo at 200 mg/kg stood at 26.7%.

As for `Cc1ccc([C@H]2CC(c3cc4ccccc4oc3=O)=NN2c2ccccc2)cc1`, the inhibition in vivo at 200 mg/kg amounted to 30.1%.

`COc1ccc([C@H]2CC(c3cc4ccccc4oc3=O)=NN2c2ccccc2)cc1`: the inhibition in vivo at 200 mg/kg was determined as 24.8%.

Consider `O=c1oc2ccccc2cc1C1=NN(c2ccccc2)[C@@H](c2ccccc2[N+](=O)[O-])C1`, for which the inhibition in vivo at 200 mg/kg was found to be 24.7%.

The subject of a further data set is Mus musculus. Put plainly: Acute toxicity in albino mouse assessed as behavioral response up to 2000 mg/kg, po after 24 hrs. It is filed as organism-based. Also noted: dose 2000 mg/kg, route oral. As to conditions: in vivo. In a few lines: as §1
In the case of `O=c1oc2ccccc2cc1C1=NN(c2ccccc2)[C@@H](c2cccc([N+](=O)[O-])c2)C1`, the Activity result is reported as “Toxic”.

Consider `CN(C)c1ccc([C@H]2CC(c3cc4ccccc4oc3=O)=NN2c2ccccc2)cc1`, for which the Activity result is “Toxic”.

For `O=c1oc2ccccc2cc1C1=NN(c2ccccc2)[C@@H](/C=C/c2ccccc2)C1`, the Activity result is “Toxic”.

For `Cc1ccc([C@H]2CC(c3cc4ccccc4oc3=O)=NN2c2ccccc2)cc1`, the Activity entry is “Toxic”.

As to `COc1ccc([C@H]2CC(c3cc4ccccc4oc3=O)=NN2c2ccccc2)cc1`, the Activity entry is reported as “Toxic”.

With `O=c1oc2ccccc2cc1C1=NN(c2ccccc2)[C@@H](c2ccccc2[N+](=O)[O-])C1`, the Activity entry was “Toxic”.

For the next data set, the system named is Rattus norvegicus. Put plainly: Antiinflammatory activity in albino rat acute inflammatory model assessed as inhibition of carrageenan-induced paw edema at 13.5 mg/kg, po dosed 1 hr before carrageenan challenge measured after 2 hrs relative to control. The class given is functional.
Conditions: not given
The method in brief: as §2
In the case of `O=C(O)Cc1ccccc1Nc1c(Cl)cccc1Cl` [DICLOFENAC], the inhibition in vivo at 13.5 mg/kg came to 63.7%.

In a further data set the test system is Rattus norvegicus. Put plainly: Gastrointestinal toxicity in starved po dosed albino rat stress model assessed as ulcer index after 7 hrs. The class given is organism-based. As to conditions: in vivo. The method in brief:
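Albino rats of either sex, 170–250 g, six per group, starved 48 h with water ad libitum. Dosed orally as a suspension in 0.5% sodium CMC, test compounds at 200 mg/kg b.w. Killed 7 h later. Stomach opened along the greater curvature and everted. Ulcer index from lesion counts in five size classes, ranging from pinpoint to >4 mm diameter.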
On to `CC(=O)Oc1ccccc1C(=O)O` [ASPIRIN], for which the UI is 4.33.

The next data set deals with Rattus norvegicus. Put plainly: Antiinflammatory activity in albino rat chronic arthritis model assessed as inhibition of Freund's adjuvant-induced paw edema at 13.5 mg/kg, po administered on day 16 to 19 post Freund's adjuvant challenge measured on day 19 relative to control. The class given is functional.
Conditions: not given
In a few lines:
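Male albino rats (150–230 g) received 0.1 ml heat-killed M. tuberculosis (Freund's complete adjuvant) into the left hind footpad on day 1. Rats with developed arthritis on day 15 were split into groups of six. Dosing was oral, days 16–19, with 1 ml 0.5% sodium CMC as control. Paw volume, body weight and secondary lesions were recorded daily. % inhibition was calculated from day 15, n=6.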
`O=C(O)Cc1ccccc1Nc1c(Cl)cccc1Cl` [DICLOFENAC]: the inhibition in vivo at 13.5 mg/kg is 53%.

A further data set concerns Rattus norvegicus. Description: Antiinflammatory activity in albino rat acute inflammatory model assessed as inhibition of carrageenan-induced paw edema at 200 mg/kg, po dosed 1 hr before carrageenan challenge measured after 4 hrs relative to control. The class given is functional.
Conditions: not given
The method in brief:
as §2
Consider `O=c1oc2ccccc2cc1C1=NN(c2ccccc2)[C@@H](c2cccc([N+](=O)[O-])c2)C1`, for which the inhibition in vivo at 200 mg/kg turned out to be 31.2%.

With `CN(C)c1ccc([C@H]2CC(c3cc4ccccc4oc3=O)=NN2c2ccccc2)cc1`, the inhibition in vivo at 200 mg/kg came out at 40.1%.

As to `O=c1oc2ccccc2cc1C1=NN(c2ccccc2)[C@@H](/C=C/c2ccccc2)C1`, the inhibition in vivo at 200 mg/kg came out at 42.5%.

Turning to `Cc1ccc([C@H]2CC(c3cc4ccccc4oc3=O)=NN2c2ccccc2)cc1`, the inhibition in vivo at 200 mg/kg was determined as 38%.

For the molecule `COc1ccc([C@H]2CC(c3cc4ccccc4oc3=O)=NN2c2ccccc2)cc1`, the inhibition in vivo at 200 mg/kg came out at 36.2%.

`O=c1oc2ccccc2cc1C1=NN(c2ccccc2)[C@@H](c2ccccc2[N+](=O)[O-])C1`: the inhibition in vivo at 200 mg/kg worked out at 26.6%.

Another data set concerns Mus musculus. Put plainly: Analgesic activity in albino mouse assessed as protection against glacial acetic acid-induced writhing response at 30 mg/kg, po pretreated 0.5 hrs before glacial acetic acid challenge measured for 15 mins. The class given is functional.
Conditions: not given
In a few lines:
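Albino mice of either sex (20–25 g). Mice were pre-screened the day before for writhing, and only responders were used. Compound was given orally as a suspension in 0.5% sodium CMC 30 min before glacial acetic acid challenge. Stretching episodes were counted for 15 min. Results are the group mean, n=6, with % protection against control.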
On the technique in general: An intraperitoneal irritant provokes the stretching counted in writhing tests.
With `CC(=O)Oc1ccccc1C(=O)O` [ASPIRIN], the Activity was found to be 67%.

For a further data set, the system named is Rattus norvegicus. Put plainly: Antiinflammatory activity in albino rat acute inflammatory model assessed as inhibition of carrageenan-induced paw edema at 13.5 mg/kg, po dosed 1 hr before carrageenan challenge measured after 4 hrs relative to control. The class given is functional.
Conditions: not given
In a few lines:
as §2
For `O=C(O)Cc1ccccc1Nc1c(Cl)cccc1Cl` [DICLOFENAC], the inhibition in vivo at 13.5 mg/kg was 78.7%.
